Experiment [1] can be described thus: Inhibition of amyloid beta (25 to 35)-mediated damage in Sprague-Dawley rat neurons assessed as dendritic extension at 1 uM treated 4 days after amyloid beta-challenge measured after 4 days by immunostaining method. In outline:
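Rat cortical neurons were exposed to Aβ for 4 days before the test compounds were added. Dendrite length was quantified after a further 4 days. The vehicle control was 0.1% DMSO given to Aβ-exposed cells, and the normal control was cells without Aβ treatment.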

Experiment [2] can be described thus: Inhibition of amyloid beta (1 to 42)-mediated damage in Sprague-Dawley rat neurons assessed as dendritic extension at 1 uM administered 3 days after amyloid beta-challenge measured after 5 days by immunostaining method.
Experiment [3] in a line: Inhibition of amyloid beta (1 to 42)-mediated damage in Sprague-Dawley rat neurons assessed as axonal extension at 1 uM treated 3 days after amyloid beta-challenge measured after 5 days by immunostaining method.

The source made the active and inactive calls. The calls are words filed in the database; no cut-off is given here.

Take `N#C[C@]12CCC3(OCCO3)C3=CO[C@H](Cc4cc(OS(=O)(=O)C(F)(F)F)ccc41)[C@@H]32`: the inhibition result in experiment [1] is “inactive”.
As to `N#C[C@]12CCC3(OCCO3)C3=CO[C@H](Cc4cc(O)ccc41)[C@@H]32`, the inhibition entry in experiment [1] and in experiment [2] was “Active” throughout.
Turning to `N#C[C@]12CCC3(OCCO3)C3=CO[C@H](Cc4cc(-c5ccccc5)ccc41)[C@@H]32`, the inhibition entry in experiment [1] was “inactive”.
As to `COc1cc2c(cc1O)C[C@H]1OC=C3[C@H]1[C@@]2(C#N)CCC31OCCO1`, the inhibition result in experiment [3] and in experiment [2] was “Active” in each case.
For the compound `N#C[C@]12CCC3(OCCO3)C3=CO[C@H](Cc4cc(OC(F)(F)F)ccc41)[C@@H]32`, the inhibition entry in experiment [1] was “inactive”.
On the same count and under the same terms, the result for `N#C[C@]12CCC3(OCCO3)C3=CO[C@H](Cc4cc(OCc5ccccc5)ccc41)[C@@H]32` reads “inactive”.
Consider `COc1cc2c(cc1O)[C@]1(C#N)CCC3(OCCO3)C3=CO[C@H](C2)[C@@H]31`, for which the inhibition entry in experiment [3] and in experiment [2] was “Active” each time.
Consider `CC(C)[Si](Oc1ccc2c(c1)C[C@H]1OC=C3[C@H]1[C@@]2(C#N)CCC31OCCO1)(C(C)C)C(C)C`, for which the inhibition result in experiment [1] is “inactive”.
For the compound `N#C[C@]12CCC3(OCCO3)C3=CO[C@H](Cc4cc(OCc5cc(F)cc(F)c5)ccc41)[C@@H]32`, the inhibition entry in experiment [1] is “inactive”.
As to `N#C[C@]12CCC3(OCCO3)C3=CO[C@H](Cc4ccc(O)cc41)[C@@H]32`, the inhibition entry in experiment [3] and in experiment [2] was “Active” in each case.

The values above are taken from ChEMBL document CHEMBL1938363, “Synthesis of dihydrofuran-fused perhydrophenanthrenes having a phenolic hydroxyl group as a novel anti-Alzheimer's disease agent” (Bioorg Med Chem Lett, 2012).
